From ChEMBL document CHEMBL1124329, “Synthesis of novel bifunctional chelators and their use in preparing monoclonal antibody conjugates for tumor targeting” (J Med Chem, 1989)
“And” between values parts separate entries of the source, which are not always exact repeats. Equal values may be shown once.

Experiments:
Conditions in all cases: in vivo, iv
Mus musculus [1] = experiment: Biodistribution of labeled B72.3-chelator conjugate(DTPA amide) in Nude mice bearing LS174T tumors, in blood, administered intravenously expressed as % of injected dose of indium-111 per gram of tissue; type: ADME, organism-based
Mus musculus [2] = experiment: Biodistribution of labeled B72.3-chelator conjugate(DTPA amide)s in Nude mice bearing LS174T tumors, in lungs, administered intravenously expressed as % of injected dose of indium-111 per gram of tissue; type: ADME, organism-based, Lung
Mus musculus [3] = experiment: Biodistribution of labeled B72.3-chelator conjugate(DTPA amide) in Nude mice bearing LS174T tumor (Ag+), administered intravenously expressed as % of injected dose of indium-111 per gram of tissue; type: ADME, organism-based
Mus musculus [4] = experiment: Biodistribution of labeled B72.3-chelator conjugate(DTPA amide) in Nude mice bearing LS174T tumor (Ag-), administered intravenously expressed as % of injected dose of indium-111 per gram of tissue; type: ADME, organism-based
Mus musculus [5] = experiment: Biodistribution of labeled B72.3-chelator conjugate (DTPA amide) in Nude mice bearing LS174T tumor (Ag+), administered intravenously expressed as % of injected dose of indium-111 per gram of tissue; type: ADME, organism-based
Mus musculus [6] = experiment: Biodistribution of labeled B72.3-chelator conjugate (DTPA amide) in Nude mice bearing LS174T tumors, in blood, administered intravenously expressed as % of injected dose of indium-111 per gram of tissue; type: ADME, organism-based
Mus musculus [7] = experiment: Biodistribution of labeled B72.3-chelator conjugate in Nude mice bearing LS174T tumors, in liver, administered intravenously expressed as % of injected dose of indium-111 per gram of tissue
Mus musculus [8] = experiment: Biodistribution of labeled B72.3-chelator conjugate(DTPA amide) in Nude mice bearing LS174T tumors, in spleen, administered intravenously expressed as % of injected dose of indium-111 per gram of tissue; type: ADME, organism-based
Mus musculus [9] = experiment: Biodistribution of labeled B72.3-chelator conjugate(DTPA amide) in nude mice bearing LS174T tumors, in kidney, administered intravenously expressed as % of injected dose of indium-111 per gram of tissue; type: ADME, organism-based
Mus musculus [10] = experiment: Biodistribution of labeled B72.3-chelator conjugate(DTPA isothiocynates) in Nude mice bearing LS174T tumors, in liver, administered intravenously expressed as % of injected dose of indium-111 per gram of tissue; type: ADME, organism-based
Outline: (§1)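 Female athymic nu/nu mice (BALB/c background) were given 5×10^6 A375 melanoma cells (antigen-negative) s.c. in the left flank, then 14 days later 1.25×10^6 LS174T colorectal cells (antigen-positive) in the right flank. After a further 7–14 days, with tumors at 100–500 mg, mice were randomized and given 2.0 μg indium-111-labeled B72.3 conjugate in saline i.v. by tail vein. At 48 h, tissues were weighed and gamma-counted, and activity was expressed as % of counted injectate per gram.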

Mus musculus [11] = experiment: Biodistribution of labeled B72.3-chelator conjugate(DTPA isothiocynates) in Nude mice bearing LS174T tumors, in spleen, administered intravenously expressed as % of injected dose of indium-111 per gram of tissue; type: ADME, organism-based; outline: as §1
Mus musculus [12] = experiment: Biodistribution of labeled B72.3-chelator conjugate(DTPA isothiocynates) in nude mice bearing LS174T tumors, in kidney, administered intravenously expressed as % of injected dose of indium-111 per gram of tissue; type: ADME, organism-based; outline: as §1
Mus musculus [13] = experiment: Biodistribution of labeled B72.3-chelator conjugate(DTPA isothiocynates) in Nude mice bearing LS174T tumors, in lungs, administered intravenously expressed as % of injected dose of indium-111 per gram of tissue; type: ADME, organism-based, Lung; outline: as §1
Mus musculus [14] = experiment: Biodistribution of labeled B72.3-chelator conjugate(DTPA isothiocynates) in Nude mice bearing LS174T tumor (Ag+), administered intravenously expressed as % of injected dose of indium-111 per gram of tissue; type: ADME, organism-based; outline: as §1
Mus musculus [15] = experiment: Biodistribution of labeled B72.3-chelator conjugate (DTPA isothiocynates) in Nude mice bearing LS174T tumors, in blood, administered intravenously expressed as % of injected dose of indium-111 per gram of tissue; type: ADME, organism-based; outline: as §1
Mus musculus [16] = experiment: Biodistribution of labeled B72.3-chelator conjugate(EDTA isothiocynates) in Nude mice bearing LS174T tumors, in lungs, administered intravenously expressed as % of injected dose of indium-111 per gram of tissue; type: ADME, organism-based, Lung; outline: as §1
Mus musculus [17] = experiment: Biodistribution of labeled B72.3-chelator conjugate(EDTA isothiocynates) in Nude mice bearing LS174T tumors, in liver, administered intravenously expressed as % of injected dose of indium-111 per gram of tissue; type: ADME, organism-based; outline: as §1
Mus musculus [18] = experiment: Biodistribution of labeled B72.3-chelator conjugate(EDTA isothiocynates) in nude mice bearing LS174T tumors, in kidney, administered intravenously expressed as % of injected dose of indium-111 per gram of tissue; type: ADME, organism-based; outline: as §1
Mus musculus [19] = experiment: Biodistribution of labeled B72.3-chelator conjugatec in Nude mice bearing LS174T tumor (Ag+), administered intravenously expressed as % of injected dose of indium-111 per gram of tissue; type: ADME, organism-based
Mus musculus [20] = experiment: Biodistribution of labeled B72.3-chelator conjugate (EDTA isothiocynates) in Nude mice bearing LS174T tumors, in blood, administered intravenously expressed as % of injected dose of indium-111 per gram of tissue; type: ADME, organism-based; outline: as §1
Mus musculus [21] = experiment: Biodistribution of labeled B72.3-chelator conjugate(EDTA isothiocynates) in Nude mice bearing LS174T tumors, in spleen, administered intravenously expressed as % of injected dose of indium-111 per gram of tissue; type: ADME, organism-based; outline: as §1

| Biodistribution (Mus musculus [1]) [%] | Biodistribution (Mus musculus [2]) | Biodistribution (Mus musculus [4]) [%] | Biodistribution (Mus musculus [5]) [%] | Biodistribution (Mus musculus [7]) | Biodistribution (Mus musculus [8]) | Biodistribution (Mus musculus [9]) | Compound | other results |
| --- | --- | --- | --- | --- | --- | --- | --- | --- |
| 10.67 | 6.3% and 6.15% | 6.23 | 18.97 | 17.2% and 19.39% | 9.14% and 12.12% | 17.14% and 12.64% | O=C(O)CN(CCN(CC(=O)O)CC(=O)O)CCN(CC(=O)O)CC(=O)O [PENTETIC ACID] | Biodistribution (Mus musculus [3]): 42.22%; Biodistribution (Mus musculus [6]): 11.23% |
| – | – | – | – | – | – | – | Nc1ccc(CC(CN(CCN(CC(=O)O)CC(=O)O)CC(=O)O)N(CC(=O)O)CC(=O)O)cc1 (stereo not given) | Biodistribution (Mus musculus [10]): 9.09%; Biodistribution (Mus musculus [11]): 5.03%; Biodistribution (Mus musculus [12]): 8.99%; Biodistribution (Mus musculus [13]): 9.94%; Biodistribution (Mus musculus [14]): 25.94%; Biodistribution (Mus musculus [15]): 18.37% |
| 8.9 | 4.1% | 4.1 | 19.5 | 6.9% | 4% | 2.3% | O=C(O)CN(CCN(CC(=O)O)CC(=O)O)CCN(CC(=O)O)C(Cc1ccc(N=C=S)cc1)C(=O)O (stereo not given) | – |
| 12.1 | 5.5% | 5.2 | 21.1 | 6.1% | 3.9% | 5.9% | O=C(O)CN(CCN(CC(=O)O)C(Cc1ccc(N=C=S)cc1)C(=O)O)CC(=O)O (stereo not given) | – |
| – | – | – | – | – | – | – | Nc1ccc(CC(CN(CC(=O)O)CC(=O)O)N(CC(=O)O)CC(=O)O)cc1 (stereo not given) | Biodistribution (Mus musculus [16]): 9.19%; Biodistribution (Mus musculus [17]): 14.26%; Biodistribution (Mus musculus [18]): 16.91%; Biodistribution (Mus musculus [19]): 20.82%; Biodistribution (Mus musculus [20]): 19.82%; Biodistribution (Mus musculus [21]): 11.68% |
